In all, about 290,000 compounds went through this assay and about 1,600 (0.55%) were called active. The sample holds actives, similar compounds and a random draw of the others, so the mix is not that of the screen.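 The calls were made as follows: active = inhibition above the mean of all tested compounds plus 3 SD, set per campaign (cut at about 35% in these data); inactive = the rest.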
Each molecule was assayed on Hepatitis C virus NS3 helicase (assay: HCV NS3 DNA unwinding blockers – biochemical, Cy5 molecular beacon fluorescence, primary screen (AID 1800;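 also: 0% = DMSO wells and 100% = thioflavine S control wells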)). Details: at 10.9 µM, hits give high values.
Outline: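 Test system: hepatitis C virus NS3 helicase domain fragment enzyme. Also added: annealed dual-labelled DNA beacon duplex, ATP-started. Timing: 60 min unwinding reaction at 25 °C after ATP addition. Technique: Cy5 fluorescence. Measure: % inhibition of unwinding.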

| Compound | inhibition |
| --- | --- |
| S=C(NCCc1ccccc1)N1CCCCC1 | 40.9% (active) |
| Cc1cc(C)c2oc(C(=O)Nc3ccc(S(=O)(=O)Nc4nccc(C)n4)cc3)cc(=O)c2c1 | -10.1% (inactive) |
| CC(=O)O[C@H]1c2ccccc2-c2ccccc2[C@@H]1OC(C)=O | 13.1% (inactive) |
| COc1cc2c(cc1OC)C(c1ccccc1Br)NC(=O)C2 (stereo not given) | 1.43% (inactive) |
| COc1ccc(NC(=O)CN2C(=O)CSc3ccc(S(=O)(=O)N4CCC(C)CC4)cc32)cc1 | -2.68% (inactive) |
| COc1ccc(CN(C)C(C)C(=O)NC2CCCc3ccccc32)cc1 (stereo not given) | -16.3% (inactive) |
| COc1ccc(/C=C(\NC(=O)c2ccc(OCC(C)C)cc2)C(=O)OCc2ccco2)cc1 | 43.7% (active) |
| CCn1c(C)c(C)c2cc(C(=O)N3CCN(c4cccc(C)c4C)CC3)ccc21 | 2.52% (inactive) |
| CCC1C/C(=C/c2cccs2)C(=O)/C(=C/c2cccs2)C1 (stereo not given) | 44.1% (active) |
| CCNC(=O)N1CCCC(C(=O)c2ccc(-c3ccccc3)cc2)C1 (stereo not given) | -0.46% (inactive) |
| O=C(OCC1O[C@@H](OC(=O)c2cc(O)c(O)c(O)c2)[C@@H](OC(=O)c2cc(O)c(O)c(O)c2)[C@@H](OC(=O)c2cc(O)c(O)c(O)c2)[C@@H]1OC(=O)c1cc(O)c(O)c(O)c1)c1cc(O)c(O)c(O)c1 (stereo not given in full) | 63.6% (active) |
| COCCCNS(=O)(=O)c1cccc(S(=O)(=O)c2cccc(S(=O)(=O)NCCCOC)c2)c1 | 3.55% (inactive) |
| CC(C)C1Cc2c(sc3c2c(=O)n(-c2ccccc2)c2nncn32)CO1 (stereo not given) | 1.09% (inactive) |
| COc1cccc(CNC(=O)c2cccnc2Sc2ccc(Cl)cc2)c1 | -6.66% (inactive) |
| c1ccc(CSc2nnc(-c3ccco3)c(-c3ccco3)n2)cc1 | 38.3% (active) |
| Cc1ccccc1NC(=O)CN1C(=O)N/C(=C\c2cccn2-c2cccc(C(=O)O)c2)C1=O | 21.8% (inactive) |
| O=c1c(-c2cccc(Cl)c2)c[nH]n1-c1ccccc1 | 4.7% (inactive) |
| CCC(C(=O)OC)n1cnc2c(oc3ccccc32)c1=O (stereo not given) | -6.44% (inactive) |
| COc1ccc(CNC(=O)c2nnn(CC(=O)Nc3cc(C)cc(C)c3)c2N)cc1 | -13.3% (inactive) |
| Cc1ccc(-c2ccc(/C=N/NC(=O)CN3CCOCC3)o2)cc1[N+](=O)[O-] | 6.31% (inactive) |
| CCc1noc(C)c1C(=O)N1CCCC(N2CCN(c3ccc(F)cc3)CC2)C1 (stereo not given) | 8.93% (inactive) |
| CN1CCN(C(=O)c2cnn(-c3ccccc3)c2NC(=O)c2ccc([N+](=O)[O-])cc2)CC1 | 5.97% (inactive) |
| Cn1ncc2c(N3CCCCC3)nc(NCCCO)nc21 | 5.11% (inactive) |

| Compound | inhibition |
| --- | --- |
| O=C(Cc1ccccc1)NC(=S)Nc1ccc(N2CCCCC2)cc1 | -1.95% (inactive) |
| Cc1ccc(C2Nc3cccc4cccc(c34)N2)cc1 | 38.8% (active) |
| CN(CC1CCCO1)S(=O)(=O)c1ccc(C(=O)Nc2ccc([N+](=O)[O-])cc2)cc1 (stereo not given) | -4.51% (inactive) |
| COc1ccc(C2C3=C(CCCC3=O)N(CC(=O)O)C3=C2C(=O)CCC3)cc1 | 2.66% (inactive) |
| Cc1occc1C(=O)N/N=C/c1ccc(-c2cccc([N+](=O)[O-])c2)o1 | 45.3% (active) |
| CC1(C)NC(=O)N(CCCCSc2ccc(Cl)cc2)C1=O | -1.4% (inactive) |
| COc1ccc(C(=O)C2CCCN(C(=O)c3ccc(OC)o3)C2)c(C)c1 (stereo not given) | -2.85% (inactive) |
| COC(=O)COc1ccc2c(c1C)O/C(=C\c1ccco1)C2=O | 90.2% (active) |
| O=C(N/N=C/c1cc(Cl)cc([N+](=O)[O-])c1O)C(O)(c1ccccc1)c1ccccc1 | 24.1% (inactive) |
| Cc1cc([N+](=O)[O-])c(-c2ccc(/C=N/n3cnnc3)o2)cc1Cl | 12.9% (inactive) |
| COCCNC(=O)C(c1ccc(C)cc1)N(C(=O)CCC(=O)Nc1ccccn1)c1cccc(C)c1 (stereo not given) | -11.8% (inactive) |
| O=C1CC(N2CCN(c3ccc(F)cc3)CC2)C(=O)N1c1ccccc1 (stereo not given) | -13.4% (inactive) |
| O=C(N/N=C/c1ccco1)c1ccc(NC(=O)C2CC2)cc1 | 2.86% (inactive) |
| COc1ccccc1NC(=O)Nc1nnc(Cc2ccc(F)cc2)s1 | -6.22% (inactive) |
| O=C(CC1C(=O)NCCN1C(=O)c1ccc([N+](=O)[O-])cc1)Nc1cccc(Cl)c1 (stereo not given) | -5.86% (inactive) |
| Cc1cccc(C)c1-n1c(C)cc(/C=C2\C(=O)NN(c3ccccc3)C2=O)c1C | 9.92% (inactive) |
| O=C(NCCc1ccccn1)c1nc(Cn2cc([N+](=O)[O-])cn2)no1 | 2.16% (inactive) |
| COC(=O)c1cc(S(=O)(=O)N2CCN(c3cc(C)ccc3C)CC2)c[nH]1 | -25.3% (inactive) |
| Cc1cccc(N2CCN(C(=O)CCS(=O)(=O)c3ccc4c(c3)NC(=O)C(C)S4)CC2)c1C (stereo not given) | -0.36% (inactive) |
| COc1ccc(C(=O)NC2CCN(C(=S)NCCc3ccccc3)CC2)cc1 | 0.36% (inactive) |
| O=C(O)c1ccc(/C=N/Nc2nc(N3CCCCC3)nc(N3CCCCC3)n2)cc1 | 3.13% (inactive) |
| O=c1c2c(-c3ccccc3)ccnc2[nH]n1-c1ccccc1 | 47.7% (active) |
| O=C(C[C@H]1C(=O)N(c2ccc(F)c(F)c2)C[C@@H]1Cc1ccccc1)Nc1ccccc1 | -4.71% (inactive) |

| Compound | inhibition |
| --- | --- |
| NC(=O)c1sc2nc3c(c(-c4ccccc4)c2c1N)CCC3 | 1.99% (inactive) |
| CCNC(=O)CC1C(=O)N(c2ccc(OC)cc2)C(=O)N1CCOC (stereo not given) | 1.88% (inactive) |
| CC(=O)N1c2ccc(S(=O)(=O)N(C)CC(=O)N(C)Cc3ccccc3)cc2CC1C (stereo not given) | -2.38% (inactive) |
| COc1ccccc1CCCNC(=O)C1CCC(=O)N(CCN2CCOCC2)C1 (stereo not given) | 7.14% (inactive) |
| CS(=O)(=O)N1CCN(CC(=O)NC2CCCC2)CC1 | 2.51% (inactive) |
| O=C(CN1C(=O)S/C(=C\c2ccccc2Cl)C1=O)NC1C=CS(=O)(=O)C1 (stereo not given) | -23.6% (inactive) |
| O=C(NCc1ccccc1)C(=O)NCC1OCCN1S(=O)(=O)c1ccc(Br)cc1 (stereo not given) | -0.44% (inactive) |
| O=C(C1=C(O)C(=O)N(Cc2ccccc2)C1c1cccnc1)c1ccco1 (stereo not given) | -5.86% (inactive) |
| Nc1c(Cl)cc(-c2csc(N3CCCC3c3nc4cc(Cl)c(Cl)cc4n3CCOCCO)n2)cc1Cl (stereo not given) | -4.48% (inactive) |
| Cc1ccc(-c2nn(-c3ccccc3)cc2/C=C2\SC(=S)N(CCCCCC(=O)O)C2=O)o1 | 45.9% (active) |
| O=C(CCC(=O)n1ncc2ccccc21)NCc1ccccc1Cl | 12.6% (inactive) |
| COc1cccc(NC(=O)c2ccccc2N(Cc2ccccc2)S(C)(=O)=O)c1 | 0.24% (inactive) |
| CCSc1nsc(NC(=O)Nc2cccc(C(C)=O)c2)n1 | 38.8% (active) |
| Cc1cc(C(=O)CSc2nc(N)cc(=O)[nH]2)c(C)n1Cc1ccco1 | 22.4% (inactive) |
| Cc1ccc(C(CC(=O)O)Nc2nc(N3CCCCC3)nc(N3CCCCC3)n2)cc1 (stereo not given) | 46.7% (active) |
| COc1ccc(CCn2c(=N)c(C(=O)NCC3CCCO3)cc3c(=O)n4cccc(C)c4nc32)cc1OC (stereo not given) | 0.37% (inactive) |
| CC1(C)NC(=O)N(CC(=O)Nc2cc(C(F)(F)F)cc(C(F)(F)F)c2)C1=O | -6.82% (inactive) |
| COC(=O)c1ccc(/C=C2/C(=O)Oc3ccccc32)cc1 | 4.46% (inactive) |
| COc1ccc(-c2ocnc2C(=O)Nc2ccc3c(c2)CCC3)cc1 | -14.4% (inactive) |
| COc1ccc(-c2nn(-c3ccccc3)cc2/C=C2/SC(=S)N(CCCC(=O)O)C2=O)c(C)c1 | -32.5% (inactive) |
| CC(=O)Oc1cccc(N2C(=O)CC(Nc3ccc(N4CCOCC4)cc3)C2=O)c1 (stereo not given) | 48.2% (active) |
| Cc1c(NC(=O)Nc2cccc([N+](=O)[O-])c2)c(=O)n(-c2ccccc2)n1C | 4.3% (inactive) |
| COc1ccc(S(=O)(=O)N(C)CC(=O)N2CCCC2)cc1 | -9.23% (inactive) |

| Compound | inhibition |
| --- | --- |
| Cc1ccc(S(=O)(=O)NCCCn2ccnc2)cc1C(=O)NC(C)C | -0.51% (inactive) |
| COc1cccc(CNC(=O)c2nnn(CC(=O)Nc3cc(Cl)ccc3C)c2N)c1 | 38.7% (active) |
| CC(C)c1ccc(S(=O)(=O)N2CCN(C(=O)c3ccc(N4CCCC4)c([N+](=O)[O-])c3)CC2)cc1 | -8.12% (inactive) |
| O=Cc1c(NCCc2cccc(F)c2)c2ccccc2[nH]c1=O | 0.14% (inactive) |
| Cc1cc(/C=C2/C(=N)N3C(=NC2=O)SN=C3S(C)(=O)=O)c(C)n1-c1ccccc1 | 20% (inactive) |
| Cc1ccc(S(=O)(=O)NCCC(c2ccccc2)c2ccccc2)cc1C(=O)O | 38.8% (active) |
| COCCN(C(=O)CCC(=O)Nc1ccccn1)C(C(=O)NCCC(C)C)c1ccc(OC)cc1 (stereo not given) | 0.66% (inactive) |
| O=[N+]([O-])c1ccc2c(c1)Nc1nc3ccccc3nc1N2 | 3.43% (inactive) |
| c1ccc(-c2cc(-c3nnc4sc(-c5ccccn5)nn34)[nH]n2)cc1 | -7.42% (inactive) |
| Cc1cc(N2C(=O)C(=O)/C(=C(/O)c3ccc(Cl)cc3)C2c2cccc(Br)c2)no1 (stereo not given) | 24.4% (inactive) |
| O=S(=O)(Nc1ccc2nc(-c3ccco3)[nH]c2c1)c1ccccc1 | -5.98% (inactive) |
| Cc1ccc(C(=O)O)cc1-c1ccc(/C=C2\SC(=O)N(CC(=O)Nc3ccc4c(c3)OCO4)C2=O)o1 | 46.3% (active) |
| Cc1ccc(N=C2NC(=O)/C(=C/C=C/c3ccco3)S2)cc1C | 60.8% (active) |
| CC(=O)Nc1ccc(NC(=O)CCCNC(=O)c2ccc(Cl)cc2)cc1 | -9.29% (inactive) |
| COc1cc2c(cc1OC)CN(CC(=O)Nc1ccc(F)cc1)CC2 | -2.51% (inactive) |
| O=C(CSc1nnc(Nc2ccccc2)s1)Nc1cccnc1Cl | 4.07% (inactive) |
| CC(=O)c1ccc(N2CCN(S(=O)(=O)c3ccc4c(c3)CC(=O)N4C)CC2)cc1 | 26.3% (inactive) |
| COc1ccc(Cl)cc1NC(=O)CN(C)C(=O)CCCc1c[nH]c2ccccc12 | -11.3% (inactive) |
| COc1cccc(C(=O)CC(=O)C(=O)Nc2ccc([N+](=O)[O-])cc2C)c1 | 37.6% (active) |
| CC(=O)Oc1cccc(N2C(=O)C3CC=C(Cl)CC3C2=O)c1 (stereo not given) | 6.02% (inactive) |
| NC(=O)C1CCN(CC(O)CSc2ccc(F)cc2)CC1 (stereo not given) | 3.59% (inactive) |
